Screens: PubChem BioAssay, The Scripps Research Institute Molecular Screening Center
Only some compounds are listed: those with a hit (about 4.5% of all), similar ones and a draw of the others.
TAAR1 antag: human TAAR1 antagonism; Q96RJ0; CHO RD-HGA16 TAAR1, Fluo-8 calcium fluorescence, antagonist; inhibition, % at 3 µM; actives 1.5% (n = 360,000);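 active = inhibition above a per-plate cutoff, the mean inhibition of test compounds on that plate plus 3 SD, cut at about 49% in these data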
Target sequence (Q96RJ0 whole entry, looked up): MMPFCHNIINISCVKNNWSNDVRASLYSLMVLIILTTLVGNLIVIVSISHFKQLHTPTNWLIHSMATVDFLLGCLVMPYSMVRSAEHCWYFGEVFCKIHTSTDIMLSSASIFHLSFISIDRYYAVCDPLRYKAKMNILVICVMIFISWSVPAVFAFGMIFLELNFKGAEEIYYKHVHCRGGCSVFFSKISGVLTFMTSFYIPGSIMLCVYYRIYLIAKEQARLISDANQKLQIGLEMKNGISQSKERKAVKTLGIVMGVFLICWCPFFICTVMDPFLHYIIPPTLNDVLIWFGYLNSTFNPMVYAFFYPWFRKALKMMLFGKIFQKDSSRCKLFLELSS
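Material: CHO RD-HGA16 cells bearing hTAAR1; compound dosing: one-point dosing, 3 µM nominal final; schedule: dye loading 75 min at 37 °C, then 30 min room temperature; measured by: calcium fluorescence with Fluo-8; control set: vehicle and agonist controls; replication: n of 1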
OX1R antag-1: OX1R (human) antagonism. inhibition, % at 6.6 µM. actives 1.8% (n = 330,000). AID 485270. O43613. OX1R-expressing cells, FRET antagonist read-out; in the data active = inhibition mostly above about 38%, no sharp cut-off; inactive = mostly below about 40%
CHO parental Ca: counter-screen: ATP calcium response change in parental CHO cells | parental CHO-K1, ATP-induced calcium, Fluo-8 fluorescence | inhibition, % at 5.6 µM | actives 0.63% (n = 330,000);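 active = inhibition above that plate's mean sample inhibition plus 3 SD, cut at about 26% in these data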
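Material – parental CHO cells · Reagent – ATP stimulus · Compound – single nominal dose of 5.6 µM per compound · Detection – Fluo-8 fluorescence · Read-out basis – percent inhibition of calcium signal · Controls – ATP-challenged DMSO wells low, unchallenged DMSO wells high · Repeats – no replicates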
TAAR1 agonist: human TAAR1 agonism | actives 0.99% (n = 360,000) | CHO RD-HGA16 TAAR1, Fluo-8 calcium fluorescence; vehicle wells 0%, saturating PEA agonist 100% | AID 624467 | activation, % at 3 µM | Q96RJ0;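 active = activation above the mean activation of all test compounds in the run plus 3 SD, cut at about 38% in these data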
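Test system: RD-HGA16 (CHO) cells co-expressing Gα16 and hTAAR1 / Benchmarks: DMSO vehicle as 0%, PEA at EC100 as 100% / Repeats: no replicates (n 1) / Measure: % activation from peak over basal fluorescence ratio, DMSO-to-PEA scaled / Timing: 17-24 h plating, Fluo-8 75 min 37 °C, 30 min RT / Technique: kinetic Fluo-8 calcium fluorescence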
OX1R antag-2: antagonists of human orexin 1 receptor. actives 0.43% (n = 330,000). inhibition, % at 5 µM. CHO/OX1R cells, Fluo-8 calcium fluorescence, orexin A. O43613;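 active = inhibition above its plate's threshold, mean inhibition of all tested compounds on the plate plus 3 SD, cut at about 37% in these data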
GPR7 antagonist: antagonists of human GPR7 (neuropeptides B/W receptor 1); P48145; GPR7-expressing cells, fluorescence antagonist assay; inhibition, % at 4.4 µM; actives 1.1% (n = 290,000); in the data active = inhibition above about 16%, passing the limit was not always enough;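 also: cells stimulated with the agonist NPW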
Target sequence (P48145 whole entry, looked up): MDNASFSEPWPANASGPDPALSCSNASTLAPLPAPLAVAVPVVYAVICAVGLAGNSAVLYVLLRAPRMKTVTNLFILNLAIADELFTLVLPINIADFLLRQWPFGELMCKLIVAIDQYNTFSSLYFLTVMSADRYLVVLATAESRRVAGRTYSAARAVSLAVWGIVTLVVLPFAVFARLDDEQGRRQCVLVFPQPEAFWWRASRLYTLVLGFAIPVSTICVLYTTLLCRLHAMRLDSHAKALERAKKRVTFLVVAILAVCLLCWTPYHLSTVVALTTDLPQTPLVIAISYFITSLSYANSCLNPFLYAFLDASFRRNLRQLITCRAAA
A number is an active result; . = inactive; / = no result given.

SMILES	TAAR1 antag	OX1R antag-1	CHO parental Ca	TAAR1 agonist	OX1R antag-2	GPR7 antagonist
Cc1ccc(C(=O)N(C)CC(=O)Nc2cccc(F)c2)cc1S(=O)(=O)N1CCCCC1	.	.	.	.	.	/
O=C(/C=C/c1ccccc1)Nc1nc(-c2ccncc2)cs1	49.6	.	.	.	.	.
Cc1[nH]c2ccccc2c1CC(=O)Nc1ccc(Nc2cccnc2)c(-c2ccc(-c3ccccc3)cc2F)c1	.	/	/	.	/	/
CCCCS(=O)(=O)/C=C\C=C/S(=O)(=O)CCCC	/	.	.	/	.	40
Cc1ccc(NC(=O)N(C2=NCC(C)S2)c2ccccc2)cc1 (centres undefined)	.	.	.	.	.	.
CCNC(=S)N/N=C/c1cccc(/C=N/NC(=S)NCC)c1	.	.	.	.	.	.
CCC(=O)c1ccc(OCC(=O)OCC(=O)N(CCC#N)c2ccc3c(c2)OCCO3)cc1	.	.	44.3	.	.	/
C=CC[C@@H](CC(=O)N(CCO)Cc1ccccc1)C(=O)NC[C@@H](OC(=O)[C@@H](CC=C)Cc1ccc(F)cc1)c1ccccc1	69	.	.	.	.	/
Cn1c(=O)c2c(nc(N/N=C/c3cccs3)n2C)n(C)c1=O	.	.	.	.	.	.
O=C(CN1C(=O)c2ccc([N+](=O)[O-])cc2C1=O)NCc1ccc(C(=O)O)cc1	.	62.1	.	.	.	.
O=c1[nH]c(=S)[nH]c2c1[C@H](CCc1cccc(Cl)c1)O[C@H](C1CCCC1)C2	.	/	/	.	/	/
COc1cc(-c2nc3ccc(C)cn3c2NCc2ccccc2)ccc1-c1cccc(Cl)c1	.	.	.	.	.	/
Cc1ccc(S(=O)(=O)/N=C(/c2ccc(F)cc2)N(C)C)cc1	.	.	.	.	.	.
Cc1ccc2cc3c(N)c(C(=O)N4CCOCC4)sc3nc2c1	.	.	.	.	.	.
Cc1ccnc(NC(=O)c2ccc([N+](=O)[O-])s2)c1	.	69.6	.	.	.	.
CCOC(=O)C1=C(C(=O)OCC)C2N(Cc3ccc(C#N)cc3)c3ccccc3[C@@]23C[C@@H](C(=O)OC)N(S(=O)(=O)c2ccc(OC)cc2)C3=N1 (some centres undefined)	.	/	/	.	/	/
CCCCCCC(=O)N=Nc1c(O)[nH]c2ccc([N+](=O)[O-])cc12	.	.	.	.	.	.
C/C(=C\c1ccc(C)o1)C(=O)c1c(C)cc(C)[nH]c1=O	.	.	.	.	.	19.5
CCc1cccc(-n2c(C)cc(O)cc2=O)c1	.	/	/	.	/	/
O=c1[nH]c(CSc2nc3ccccc3[nH]2)nc2c1cnn2-c1ccccc1	.	106	52	.	90	.
COC(=O)c1cc(C(=O)Nc2ccc(C)cn2)cc([N+](=O)[O-])c1	.	50	.	.	.	.
CCCCn1c(NC(=O)c2ccccc2Cl)c(C#N)c2nc3ccccc3nc21	.	58.7	.	.	.	.
CC(C)Cn1c(N)c(C(=O)COC(=O)CC23CC4CC(CC(C4)C2)C3)c(=O)n(C)c1=O	.	.	61	.	71	21
CCOc1c(O)ccc(/C=C2\SC(=S)NC2=O)c1[N+](=O)[O-]	.	49.5	.	.	.	.
CC1CC(C)(C)NC(=S)N1CCCC(=O)Nc1ccc(Cl)cc1 (centres undefined)	.	.	.	.	.	.
SMILES	TAAR1 antag	OX1R antag-1	CHO parental Ca	TAAR1 agonist	OX1R antag-2	GPR7 antagonist
Cc1cccn2c(=O)c3cc(C(=O)NCc4ccco4)c(=N)n(C4CCCCC4)c3nc12	/	.	.	/	.	.
CC(C)c1onc(C(=O)NC2CCCCC2)c1[N+](=O)[O-]	.	.	.	.	.	18.5
CSc1ccc2c(c1)C(N1CCN(C)CC1)Cc1ccccc1S2 (centres undefined)	.	.	.	.	.	35
O=C1NC(Cc2ccccc2)c2nc3ccc(F)cc3c(=O)n2-c2cc3ccccc3cc21 (centres undefined)	49	/	/	.	/	/
CCNc1nc(-c2sc(NC(=O)C(C)(C)C)nc2C)c(-n2cc(-c3ccccc3)nn2)s1	74.9	/	/	.	/	/
O=S(=O)(c1cccc(COc2ccc(Cl)cc2Cl)c1)N1CCOCC1	.	.	.	.	.	.
CCOC(=O)c1ccc(NC(=O)c2ccc(C)c(S(=O)(=O)N3CCOCC3)c2)cc1	80.4	.	.	.	.	.
COC(=O)c1nc2nc(-c3cccs3)cc(C(F)(F)F)n2n1	.	76.5	.	.	.	.
COc1ccc(-c2cc3c(c4c2ccn4C)C2CCC3C2)cc1OC (centres undefined)	.	/	/	.	/	/
CCN(CC)S(=O)(=O)c1ccc(C(=O)Nc2ccc(Cc3ccncc3)cc2)cc1	56	39	85	.	82	.
O=C(c1ccc(F)cc1)C1CCN(CCCn2c(=O)[nH]c3ccccc32)CC1	.	/	/	.	/	/
CCN(Cc1ccc2c(c1)OCCO2)C(=O)CSc1nc(C)nc2sc(C)c(C)c12	59.5	.	.	.	.	/
C=CCn1c(C)nc2c(sc3nc4c(cc32)COC(C)(C)C4)c1=O	.	.	.	.	.	.
COC(=O)Cc1nnn2c1[C@H](C)[C@@H](OC)c1ccccc1-2	.	/	/	.	/	/
Cc1cccn2c(=O)c3cc(C(=O)NCC4CCCO4)c(=N)n(C4CCCC4)c3nc12 (centres undefined)	.	59	.	.	.	.
COc1ccc(NC(=O)c2cc(-c3cc(OC)c(OC)c(OC)c3)nc3ccccc23)cc1OC	55	.	.	.	.	.
N#Cc1c(N)nc2c(c1-c1ccccc1)CCCC2	.	.	.	41.4	.	.
CC1CCC2(CC1)NC(=O)N(CC(=O)NC(=O)Nc1ccc3c(c1)OCCO3)C2=O (centres undefined)	.	.	.	.	.	20
CCN(CC)C(=O)c1ccc(S(=O)(=O)c2ccccc2)cc1	.	.	.	.	.	.
COc1cccc(Cn2nnc(C(=O)Nc3cc(Cl)ccc3OC)c2N)c1	.	42	30	.	.	.
Cc1ccc(-c2csc(NC(=O)Cn3cnc4c3c(=O)n(C)c(=O)n4C)n2)cc1C	.	.	.	.	.	.
COC(=O)c1cccc2nc3c(C(C)O)cccc3nc12 (centres undefined)	.	50.2	.	.	.	/
Cc1sc2ncnc(N3CCC(C(=O)NNC(=O)c4ccccc4Cl)CC3)c2c1C	.	.	.	.	.	.
CCN(CC)C(=O)c1ccc2nc3ccccc3nc2c1	.	65	.	.	.	.
COc1cc(CNCCCN2CCOCC2)cc(Br)c1OCc1ccc(Cl)cc1	.	.	.	.	.	59
CCn1cc(C(=O)NC2CCCc3c2cnn3-c2cccc(C)c2C)cn1 (centres undefined)	.	.	53.5	.	.	.
COC(=O)c1sc2nc(C)cc(C)c2c1N	.	.	.	.	.	.
